Laboratory results from the EternaBench riboswitch data.

Test system: MS2 coat protein
Test: apparent Kd, MS2 coat protein; higher = weaker binding; RNA-MaP array; FMN 200 µM where present
How it was run: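 Designs were transcribed by stalled E. coli RNA polymerase on Illumina sequencing-chip clusters. They were titrated with SNAP-549-labelled MS2 coat protein from 0.7 or 1.5 nM, doubling to 3 µM, without and then with constant ligand. Buffer: 100 mM Tris-HCl pH 7.5, 80 mM KCl, 4 mM MgCl2, BSA, DTT, yeast tRNA, Tween-20. Green signal was normalised to red-channel RNA signal and control-cluster median Fmax. Apparent Kd is the median of filtered per-cluster binding-curve fits.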

[1] = designed as: OFF switch for flavin mononucleotide, no ligand
[2] = ligand present: flavin mononucleotide, designed as: OFF switch for flavin mononucleotide
[3] = designed as: ON switch for flavin mononucleotide, no ligand
[4] = ligand present: flavin mononucleotide, designed as: ON switch for flavin mononucleotide

Sequence	apparent Kd [1] [µM]	apparent Kd [2] [µM]	apparent Kd [3] [µM]	apparent Kd [4] [µM]
GACUGUCUAGGAUAUGCGACGUUUUACAUGAGGAUCACCCAUGUUGUCUGCGUGUGUGUGGCAGAAGGAGACAAAC	0.013	0.0199	–	–
AAAACAUGAGGAUCACCCAUGUUUAGAUCGGUCAAUAGAAGUGAGGAUAUACGAAGUUAAGGCUGGUAGAAGGCACUGGGUACA	–	–	0.0324	0.0322
AUCAGCUUGUCAGGAUAUGCAUGUCAACGAAAGUUGACAAUCUUAAUAACAUGAGGAUCACCCAUGUAGAAGGGACGAGCUGAU	0.0171	0.0193	–	–
UUUUCUACUGAGGAUAUUAUAUUACCCGACUGAUAAGAAGGCAGUACAUGAGGAUCACCCAUGUGGGUAGCCAU	0.0218	0.031	–	–
AAAAUCAAGUCAGGAUAUCGUGCGGUUGGUCGUUACAUGAGGAUCACCCAUGUCUUCCGGUAGCUCGAGAAGGGACGUGAGCCC	–	–	0.0186	0.00833
CGAUAACAUAGUUAUCCGUAACGGACAUGAGGAUCACCCAUGUAGGAUAUGUUACUCAACGAGUAACAGAAGGACAUGAGUCUU	0.0382	0.324	–	–
CCUCUACAUGAGGAUCACCCAUGUGAGGAUAUCUCGGAGCAGCCACUUAAGGCACUCCAGAGAAGGCACGUGUA	0.018	0.0257	–	–
CUUAGACAUGAGGAUCACCCAUGUGAGGAUAUGAUGCGAUCGUCGAAAGACGAUAGCAUCAGAAGGUACAAAUG	0.086	0.067	–	–
GCGUACAUAUCAGGAUAUCAUUGAAUGGAUUAACUCAGUGAAUACAUGAGGAUCACCCAUGUGCUUGAGAAGGGAUUACUACGC	0.0146	0.0699	–	–
ACAUACAUUCGAGGAUAUCGGUGAACAUAUUAACGAGAAGGCGAUAUAAUUUUUAAUCUUAUAAACAUGAGGAUCACCCAUGUA	–	–	0.0219	0.0202
AAAAGACAUGAGGAUCACCCAUGUUAAGACGUGGGAGGAUAUGUAUGGAAAACAUGCUGUACAGAAGGCCCGUGUC	–	–	0.0538	0.0197
AGAUAACAUGAGGAUCACCCAUGUGAGGAUAUUUACCCAAGAGCUUCGGCUCUCAGGUGGAGAAGGCACGUUGA	0.0513	0.0768	–	–
UAGUGCAUUAGAGGAUAUUCUUACGACACGAGUAAGACAUGAGGAUCACCCAUGUUGUGGCAUGGGAAGAAGGCUGAUGUGCUA	–	–	0.06	0.0145
GCAAUGUAAGGAUAUUCGGAGUCCUGCCGGGCAGGUAGGUUGGAGAAGGUACAUGAGGAUCACCCAUGUGAGCC	0.0486	0.17	–	–
ACAUGGAAGUAGAAGGGUAAUACUUUAGAAUGUACCAUUAGAUGAUGUUAUACAGGAUAUGCUAACAUGAGGAUCACCCAUGUG	0.0256	0.0198	–	–
AAAAAAAAAAGUCAGGAUAUACAAAUUUUUACAUGAGGAUCACCCAUGUUAAAAAAAAAAAAAAAGUAGAAGGGACAAAAAAAAAA	–	–	0.0209	0.0169
AGUAAGAUGCAGAAGGUGUCAGCGAGAGCUGCGACAUGAGGAUCACCCAUGUGUCGGUGACGACACAAGGAUAUGCAUCUUACA	–	–	0.407	0.227
ACGUGUCGUGUAGGAUAUGACACAGGAAACUGGUCAGAAGGACAUGAGGAUCACCCAUGUAAAGUGUUUAAGAAUGACGUAUGC	0.0439	0.106	–	–
UUUGUGUGAGGAUAUUAAUUGCAAGCGAAUAGGCUUGUGAUUGAGAAGGCACAUGAGGAUCACCCAUGUUCCUU	0.0181	0.151	–	–
GGAUAGGACAGAGGAUAUACGUGCUAGAGAUACUAGCAAAAUUUCCUCACAUGAGGAUCACCCAUGUAGAAGGCUGUCCUGUCG	0.0171	0.354	–	–
GGAUAGUGUCGUUAUCCGUAGCGAACAUGAGGAUCACCCAUGUAGGAUAUGUUAUUAAACUAAUAACAGAAGGGCGUUAGUCUC	0.0371	0.0428	–	–
CUUUUGUGAGGAUAUCAGUAGUAAAUAAAUAAAAUUACUUCUGAGAAGGCACAUGAGGAUCACCCAUGUUCCUC	0.0341	0.251	–	–
GCCUGUGAAGGAUAUACAUGAGGAUCACCCAUGUGGCGGAUAUACCCGCCGAGACCGUGUAGAAGGUCAUAGUA	0.044	0.0408	–	–
CAUAAGAUAGGAUAUACAGGCCCGUCUUCAUAUUGAUCCCGACAUGAGGAUCACCCAUGUAGAAGGAUCAUAUG	0.0135	0.0134	–	–

Sequence	apparent Kd [1] [µM]	apparent Kd [2] [µM]	apparent Kd [3] [µM]	apparent Kd [4] [µM]
UGGGUAAAUGUAGGAUAUUUAUAUUAAUAGUAUGGAGAAGGACAUGAGGAUCACCCAUGUACAGGGAAUUACCCAUUUCCUCUC	1.01	1.1	–	–
GGAAAUCAUGUAGGAUAUGCAUGGCGAAGCUACGCAGAAGGACAUGAGGAUCACCCAUGUUAUAGCUACCAAGUUAGGUGGCAA	0.139	0.144	–	–
CCUUUAUAGAUCCAUUUUAACAACAUGAGGAUCACCCAUGUGCAGGAUAUCGAUUGUUUUACUUUCGAGAAGGGCAAAUUCAGC	0.0193	0.0487	–	–
GUGCAUACGUGAGGAUAUGUAUUAGAUAGUGGUACAGAAGGCAUGUCAGAUGACAUGAGGAUCACCCAUGUUGGCACAAUGCGC	–	–	0.137	0.0305
AAAUUUAACGAAGGAUAUGGAUACAUGAGGAUCACCCAUGUAUAUUUUGUGAUCUUGUUUAAGAUCCAGAAGGUCGUAUACAUA	0.024	0.0561	–	–
UUGUUACGAUUAGGAUAUUAUUGAUUGGACAGUAUGAUUUACAUGAGGAUCACCCAUGUUACUUUUAAGAAGGAAUCGUAUUAU	0.0209	0.0172	–	–
AGCACGAAAGUGCAACGAUGUAGCAGAAGGACAUGAGGAUCACCCAUGUAAGCAGUAUCUGCAAUGUAGGAUAUGCUACAUCGA	0.0136	0.119	–	–
GUCUCGAUGUAGAAGGCCGCGUCCGGCUCACGCGGAGGAUAUACAUGAGGAUCACCCAUGUGUCUGUGGCUUAUAUGUUACGGA	0.0708	0.0683	–	–
GGCAGAGACGUUAACAUGAGGAUCACCCAUGUCGAAGGAGAUGAGGAUAUCGUAUACGAUGUAUAUGAGAAGGCAUGGUCUGCC	–	–	0.0188	0.0076
UGGUACUAGGGAGGAUAUGGGUAGAUACAUGAGGAUCACCCAUGUUUAAGAAUGCCGAGAGGCAACUAGAAGGCCCUAGUACCU	–	–	0.549	0.319
CAAGUCAUAGCUUCUUAGCCAGCCAGAAGGGUCUACAUGAGGAUCACCCAUGUGGUCUCGAAGGGACAGGAUAUGGAGGGCGUA	0.0111	0.0377	–	–
UGGAUGUAGGAGAAGGAGGACUUCAUGAGGAUCACCCAUGUGUUAGUACUUAGGAUAUUUGACAACAUGAGGAUCACCCAUGUC	–	–	0.138	0.113
UUUAAGUCAGGAUAUCGUUAAUUUAAUUAUUUGUUUUAGUUCGAGAAGGGACAUGAGGAUCACCCAUGUAAUUU	0.0388	0.0418	–	–
AUGGACGAAGGAUAUGCAUGGAGACCGGGCAGUUCAGCGCUACAUGAGGAUCACCCAUGUAGAAGGUCGCUCCC	0.016	0.0246	–	–
AUGCUUUUUGUAGGAUAUACAUUUUGUACGUAUGUAGAAGGACAUGAGGAUCACCCAUGUAAAUUAUUAUUAAAUAUCAUACUU	0.0458	0.0318	–	–
GUAACAUGAGGAUCACCCAUGUAUAGAACACUCAAUAGAUCUGAGGAUAUAGUGGAAUUUACACACUAGAAGGCAGUGGGUGCA	–	–	0.0753	0.0336
GUCAGCUCGUGAGGAUAUACAUGUGCUGGAAACAGCAUUAAAUAAUUCACAUGAGGAUCACCCAUGUAGAAGGCACGAGCUGAU	0.0168	0.0338	–	–
CCCAGUUAUCUAGGAUAUUGUACAUGAGGAUCACCCAUGUAAUAAAUGAGGAUUUCGGGUGUCUACAAGAAGGAGAGGAUAGGC	0.0286	0.0261	–	–
GUCAGCUCGUGAGGAUAUACAUAAUCCUAAGAUCACAUGAGGAUCACCCAUGUAGAAGGCACGAGCUGAUAAGCACGAAAGUGC	0.00889	0.0502	–	–
CGAUAAUAUAGUUAUCCGUAGCGAACAUGAGGAUCACCCAUGUAGGAUAUGUUACUAAACUAGUAACAGAAGGGCAUGAGUCUU	0.0321	0.0746	–	–
AAGUAGUGAGGAUAUACAUGGAUAUACAUUCAUGUGGACCUACAUGAGGAUCACCCAUGUAGAAGGCACUAAUA	0.0338	0.0286	–	–
GUCGGAAACGACAAAAGUAUGGAUCCAGAAGGCAUGAAACAUGAGGAUCACCCAUGUCAAAGACAUGAGGAUAUGGAUCCAUAC	–	–	0.00406	0.00319
AAUUUACAGCUAGGAUAUACAUGAGGAUCACCCAUGUAAUCAUAUGAUAUUUUUUUUGUAUGAGUGUAGAAGGAGCAAAUAAAA	0.00938	0.00869	–	–
AAUUUAAUACAUGAGGAUCACCCAUGUAAAUUAAUUAAGAUCUAGGAUAUCAGCUCGUUUAGAGCUGAGAAGGAGAUCACAUGU	–	–	0.0166	0.0141
